# Source: ChEMBL document CHEMBL5715948, “Tubastatin, a selective histone deacetylase 6 inhibitor shows anti-inflammatory and anti-rheumatic effects” (Int Immunopharmacol, 2013)
# Calls of active or inactive are those of the source. No cut-off for these calls is given here.
# Key:
# RAW264.7 [1] = assay: Inhibition of LPS-stimulated NO production in mouse RAW264.7 cells at 10 uM pre-incubated for 24 hrs before LPS-stimulation and measured after 24 hrs post LPS challenge by Griess assay; type: functional; settings: time 48 hrs
# Outline: (§1)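 RAW 264.7 cells (1 million) in 24-well plates, 24 h settle, compound 24 h, then LPS 100 ng/ml for 24 h. Medium nitrite measured with Griess reagent (1% sulfanilamide, 0.1% naphthylethylenediamine in 2.5% phosphoric acid), 10 min room temperature, absorbance 570 nm, quantified against sodium nitrite standard curve; mean ± SD, n = 3.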
# Rattus norvegicus [2] = assay: Antiinflammatory activity in Wistar rat assessed as inhibition of FCA-induced paw inflammation at 1 mg/kg/day, po […] measured 2 hrs after FCA challenge relative to control; type: functional
# Outline: (§2)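 Male Wistar rats (200–225 g) randomized by paw volume, n = 6. Test agent i.p. daily for 5 days or reference oral on day 5; 1 h after dosing on day 5, 100 μg M. tuberculosis in 50 μl IFA injected sub-plantar into both hind paws. Paw volume plethysmometry at 2, 6, 24 h; % inhibition versus vehicle disease control.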
# Rattus norvegicus [3] = assay: Antiinflammatory activity in Wistar rat assessed as inhibition of FCA-induced paw inflammation at 1 mg/kg/day, po […] measured 6 hrs after FCA challenge relative to control; type: functional; outline: as §2
# Rattus norvegicus [4] = assay: Antiinflammatory activity in Wistar rat assessed as inhibition of FCA-induced paw inflammation at 1 mg/kg/day, […] measured 24 hrs after FCA challenge relative to control; type: functional; settings: route po; outline: as §2
# Mus musculus [5] = assay: (§3) Anti-rheumatic activity in DBA1 mouse semi-therapeutic collagen induced arthritis model assessed as inhibition of clinical arthritic scores at 0.1 mg/kg/day, po QD dosed during day 21 to day 36 post immunization by hematoxylin and eosin staining based analysis; type: functional; settings: DBA1, 384 h, time 16 day
# Outline: (§4)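 Collagen-induced arthritis in female DBA1 mice: collagen II/CFA intradermal at tail base day 0, collagen/IFA boost day 21, LPS 50 μg i.p. day 28; once-daily dosing day 21 to 36, six per group. Arthritic clinical scores followed daily from day 28 to 37; mean ± SEM versus vehicle-treated disease control.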
# Mus musculus [6] = assay: Anti-rheumatic activity in DBA1 mouse semi-therapeutic collagen induced arthritis model assessed as inhibition of IL6 level in paw tissues at 0.1 mg/kg/day, po QD dosed during day 21 to day 36 post immunization by ELISA analysis; type: functional; settings: 384 h, time 16 day
# Outline: (§5)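 Female DBA1 mice (6–8 weeks) immunized intradermally at tail base on day 0 with bovine type II collagen in CFA, boosted day 21 with collagen in IFA, LPS 50 μg i.p. day 28; dosed day 21–36 (n = 6/group). Day 37 left paws frozen, pulverized in liquid nitrogen, homogenized in T-PER, spun 500 g 10 min 4 °C; supernatant IL-6 by ELISA, normalized per mg protein.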
# Mus musculus [7] = assay: as §3, with “histopathological changes (cartilage erosion, synovial hyperplasia and inflammation)” for “clinical arthritic scores”; type: functional; settings: DBA1, 384 h, time 16 day
# Outline: (§6)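 Histopathology in collagen II/CFA-immunized DBA1 mice (day 21 boost, day 28 LPS i.p.), treated day 21–36, n = 6. Right fore and hind paws taken at sacrifice on day 37, paraffin-embedded, sectioned, H&E-stained and scored for cartilage erosion, synovial hyperplasia, pannus and cell infiltration.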
# Mus musculus [8] = assay: Anti-rheumatic activity in DBA1 mouse semi-therapeutic collagen induced arthritis model assessed as mild cartilaginous change like proteoglycan loss at 0.1 mg/kg/day, po QD dosed during day 21 to day 36 post immunization by Safranin O staining analysis; type: functional, organism-based; settings: time 16.0 day
# Outline: (§7)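 Right fore and hind paws from collagen-induced arthritic DBA1 mice (treated day 21–36, sacrificed day 37) paraffin-sectioned and stained with Safranin O to detect proteoglycan/glycosaminoglycan loss in articular cartilage.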
# [9] = Toxicity in DBA1 mouse semi-therapeutic collagen induced arthritis model assessed as spleen weight at 0.1 mg/kg/day, po QD dosed during day 21 to day 36 post immunization (reference value: 226.4 +/- 11.03 mg); type: organism-based; settings: in vivo, 384 h, time 16 day
# [10] = Toxicity in DBA1 mouse semi-therapeutic collagen induced arthritis model assessed as thymus weight at 0.1 mg/kg/day, po QD dosed during day 21 to day 36 post immunization (reference value: 12.20 +/- 1.5 mg); type: organism-based; settings: in vivo, 384 h, time 16 day
# [11] = Toxicity in DBA1 mouse semi-therapeutic collagen induced arthritis model assessed as change in body weight at 0.1 mg/kg/day, po QD dosed during day 21 to day 36 post immunization (reference value: -25.03 +/- 5.22%); type: organism-based; settings: in vivo, 384 h, time 16 day
# THP-1 [12] = assay: Inhibition of LPS-stimulated TNFalpha production in PMA-activated human THP-1 cells pre-incubated for 24 hrs before LPS-stimulation and measured after 4 hrs post LPS challenge by ELISA; type: functional, cell-based; settings: time 28.0 hrs
# Outline: (§8)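 THP-1 cells, 10,000/well, differentiated with 32 nM PMA for 24 h, medium replaced and rested 24 h, then compound 24 h before LPS: 10 ng/ml for 4 h (TNF-α) or 100 ng/ml for 8 h (IL-6). Conditioned medium assayed by human ELISA at 450 nm; mean ± SD, n = 3; IC50 from dose–response.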
# THP-1 [13] = assay: Inhibition of LPS-stimulated IL6 production in PMA-activated human THP-1 cells pre-incubated for 24 hrs before LPS-stimulation and measured after 8 hrs post LPS challenge by ELISA; type: functional, cell-based; settings: time 32.0 hrs; outline: as §8
# THP-1 [14] = assay: Cytotoxicity in human THP-1 cells at 100 to 100000 nM incubated for 24 hrs by SRB assay; type: toxicity, cell-based; settings: thp-1, 24 h, 100 µM, dose 100-100000 nM
# Outline: (§9)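 RAW 264.7 (DMEM) or THP-1 (RPMI-1640) cells, 10% FBS, seeded 10,000/well and exposed 24 h to compound in DMSO over 100–100000 nM. SRB staining, absorbance 530 nm; % survival relative to untreated cells, mean ± SD, n = 3.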
# RAW264.7 [15] = assay: Cytotoxicity in mouse RAW264.7 cells at 100 to 100000 nM incubated for 24 hrs by SRB assay; type: toxicity, cell-based; settings: raw264.7, 24 h, 100 µM, dose 100-100000 nM; outline: as §9
# RAW264.7 [16] = assay: Inhibition of LPS-stimulated NO production in mouse RAW264.7 cells pre-incubated for 24 hrs before LPS-stimulation and measured after 24 hrs post LPS challenge by Griess assay; type: functional, cell-based; settings: time 48.0 hrs; outline: as §1
# Rattus norvegicus [17] = assay: Antiinflammatory activity in Wistar rat assessed as inhibition of FCA-induced paw inflammation at 30 mg/kg/day, ip for 5 days measured 2 hrs after FCA challenge relative to control; type: functional; settings: 120 h, time 5 day; outline: as §2
# Rattus norvegicus [18] = assay: Antiinflammatory activity in Wistar rat assessed as inhibition of FCA-induced paw inflammation at 30 mg/kg/day, ip for 5 days and measured 6 hrs after FCA challenge relative to control; type: functional; settings: 120 h, time 5 day; outline: as §2
# Rattus norvegicus [19] = assay: Antiinflammatory activity in Wistar rat assessed as inhibition of FCA-induced paw inflammation at 30 mg/kg/day, ip for 5 days and measured 24 hrs after FCA challenge relative to control; type: functional; settings: 120 h, time 5 day; outline: as §2
# Mus musculus [20] = assay: (§10) Anti-rheumatic activity in DBA1 mouse semi-therapeutic collagen induced arthritis model assessed as inhibition of clinical arthritic scores at 30 mg/kg/day, ip QD dosed during day 21 to day 36 post immunization by hematoxylin and eosin staining based analysis; type: functional; settings: DBA1, 384 h, time 16 day; outline: as §4
# Mus musculus [21] = assay: Anti-rheumatic activity in DBA1 mouse semi-therapeutic collagen induced arthritis model assessed as inhibition of IL6 level in paw tissues at 30 mg/kg/day, ip QD dosed during day 21 to day 36 post immunization by ELISA analysis; type: functional; settings: 384 h, time 16 day; outline: as §5
# Mus musculus [22] = assay: as §10, with “histopathological changes (cartilage erosion, synovial hyperplasia and inflammation)” for “clinical arthritic scores”; type: functional; settings: DBA1, 384 h, time 16 day; outline: as §6
# Mus musculus [23] = assay: Anti-rheumatic activity in DBA1 mouse semi-therapeutic collagen induced arthritis model assessed as mild cartilaginous change like proteoglycan loss at 30 mg/kg/day, ip QD dosed during day 21 to day 36 post immunization by Safranin O staining analysis; type: functional, organism-based; settings: time 16.0 day; outline: as §7
# [24] = Toxicity in DBA1 mouse semi-therapeutic collagen induced arthritis model assessed as spleen weight at 30 mg/kg/day, ip QD dosed during day 21 to day 36 post immunization (reference value: 226.4 +/- 11.03 mg); type: organism-based; settings: in vivo, 384 h, time 16 day
# [25] = Toxicity in DBA1 mouse semi-therapeutic collagen induced arthritis model assessed as thymus weight at 30 mg/kg/day, ip QD dosed during day 21 to day 36 post immunization (reference value: 12.20 +/- 1.5 mg); type: organism-based; settings: in vivo, 384 h, time 16 day
# [26] = Toxicity in DBA1 mouse semi-therapeutic collagen induced arthritis model assessed as change in body weight at 30 mg/kg/day, ip QD dosed during day 21 to day 36 post immunization (reference value: -25.03 +/- 5.22%); type: organism-based; settings: in vivo, 384 h, time 16 day
structure (smiles),measurement,setting,value
C[C@@H]1C[C@H]2[C@@H]3CCC4=CC(=O)C=C[C@]4(C)[C@@]3(F)[C@@H](O)C[C@]2(C)[C@@]1(O)C(=O)CO [DEXAMETHASONE],inhibition at 10 µM,RAW264.7 [1],36%
same,inhibition in vivo at 1 mg/kg/day,Rattus norvegicus [2],65.4%
same,inhibition in vivo at 1 mg/kg/day,Rattus norvegicus [3],90.5%
same,inhibition in vivo at 1 mg/kg/day,Rattus norvegicus [4],49.5%
same,inhibition in vivo at 0.1 mg/kg/day,Mus musculus [5],92%
same,inhibition in vivo at 0.1 mg/kg/day,Mus musculus [6],66%
same,inhibition in vivo at 0.1 mg/kg/day,Mus musculus [7],100%
same,Activity,Mus musculus [8],Active
same,Activity,[9],52.5 mg
same,Activity,[10],6.5 mg
same,Activity,[11],-13.9%
CN1CCc2c(c3ccccc3n2Cc2ccc(C(=O)NO)cc2)C1 [TUBASTATIN A],inhibition,THP-1 [12],Dose-Dependent Effect
same,inhibition,THP-1 [13],Dose-Dependent Effect
same,Activity,THP-1 [14],Non-Toxic
same,Activity,RAW264.7 [15],Non-Toxic
same,inhibition,RAW264.7 [16],Dose-Dependent Effect
same,inhibition at 10 µM,RAW264.7 [1],66%
same,inhibition in vivo at 30 mg/kg/day,Rattus norvegicus [17],71.9%
same,inhibition in vivo at 30 mg/kg/day,Rattus norvegicus [18],40.3%
same,inhibition in vivo at 30 mg/kg/day,Rattus norvegicus [19],38.6%
same,inhibition in vivo at 30 mg/kg/day,Mus musculus [20],73%
same,inhibition in vivo at 30 mg/kg/day,Mus musculus [21],59%
same,inhibition in vivo at 30 mg/kg/day,Mus musculus [22],71%
same,Activity,Mus musculus [23],Active
same,Activity,[24],182 mg
same,Activity,[25],17.5 mg
same,Activity,[26],-1.07%
